Data as given in ChEMBL document CHEMBL4842367, “Strategies toward Discovery of Potent and Orally Bioavailable Proteolysis Targeting Chimera Degraders of Androgen Receptor for the Treatment of Prostate Cancer” (J Med Chem, 2021).
Activity calls are given as the source filed them. The rule behind the calls is not given here.

Columns and labels:
[1] = Oral bioavailability in ICR mouse at 5 mg/kg measured up to 24 hrs by LC-MS/MS analysis; type: ADME, organism-based; details: in vivo
In short: (§1)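 Male ICR mice, single oral gavage (3 or 5 mg/kg) in 5% DMSO/10% solutol/85% saline, three mice per group. Separate IV tail-vein bolus group (1 or 2 mg/kg) in the same vehicle. Blood sampled at 0.083–24 h, one sample per mouse, plasma diluted threefold and analysed by LC–MS/MS; noncompartmental parameters.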

[2] = Drug uptake in human VCaP cells xenografted in SCID mouse tumor tissue at 20 mg/kg, po single dose measured after 24 hrs by LC-MS/MS analysis; type: ADME, organism-based, Neoplasm; details: in vivo
In short: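 Male CB17 SCID mice carried subcutaneous VCaP xenografts, implanted as 5 × 10⁶ cells in Matrigel, grown to about 200 mm³. Mice received a single oral gavage of 20 mg/kg in 100% PEG200. Tumors were collected at 6 and 24 h, three mice per time point, and frozen. They were homogenized in water/acetonitrile 4:1, protein-precipitated with cold acetonitrile, and assayed by LC-MS/MS (positive-ion MRM). Values are mean ± SD.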

Mus musculus [3] = experiment: Reduction in AR protein level in tumor of human VCaP cells xenografted in SCID mouse at 20 mg/kg, po single dose measured after 24 hrs by Western blot analysis; type: functional, organism-based
In short: (§2)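 SCID mice bearing VCaP xenografts given one oral dose of 20 mg/kg; tumors harvested at 6 and 24 h after dosing and AR protein measured by Western blot with GAPDH loading control.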

[4] = biological target: Protein cereblon/Androgen receptor (Homo sapiens, UniProt P10275+Q96SW2); experiment: Protac activity at CRBN/AR in human VCaP cells assessed as induction of AR degradation measured after 24 hrs by western blot analysis
[5] = Half life in ICR mouse at 2 mg/kg, iv measured up to 24 hrs by LC-MS/MS analysis; type: ADME, organism-based; details: in vivo
In short: (§3)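 Male ICR mice received a single tail-vein IV bolus in 5% DMSO/10% solutol/85% saline at 5 mL/kg. Blood was taken at 0.083, 0.25, 0.5, 1, 2, 4, 6, 8 and 24 h, with n = 3 per time point and each mouse sampled once. Plasma supernatant was diluted three times with water and analysed by LC-MS/MS, and terminal T1/2 was derived noncompartmentally.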

[6] = Tmax in ICR mouse at 5 mg/kg, po measured up to 24 hrs by LC-MS/MS analysis; type: ADME, organism-based; details: in vivo; in short: as §1
[7] = Plasma concentration in human VCaP cells xenografted in SCID mouse at 20 mg/kg, po single dose measured after 24 hrs by LC-MS/MS analysis; type: ADME, organism-based
In short: (§4)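 Single oral gavage, 20 mg/kg in 100% PEG200, to male SCID mice bearing one VCaP tumor each (about 200 mm³). Plasma and tumor taken at 6 and 24 h, three mice per time point. Tumors frozen, ground in liquid nitrogen, homogenized in water/acetonitrile 4:1, precipitated with cold acetonitrile; analysis by positive-ion MRM LC–MS/MS.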

[8] = Drug uptake in human VCaP cells xenografted in SCID mouse tumor tissue at 20 mg/kg, po single dose measured after 6 hrs by LC-MS/MS analysis; type: ADME, organism-based, Neoplasm; details: in vivo; in short: as §4
[9] = Plasma concentration in human VCaP cells xenografted in SCID mouse at 20 mg/kg, po single dose measured after 6 hrs by LC-MS/MS analysis; type: ADME, organism-based; in short: as §4
VCaP [10] = experiment: Antitumor activity against human VCaP cells xenografted in SCID mouse assessed as tumor growth inhibition at 40 mg/kg, po measured on day 21 relative to control; type: functional; details: 504 h, read-out: TGI
In short: (§5)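 Male CB17 SCID mice implanted s.c. with 5 × 10⁶ VCaP cells in Matrigel; at average tumor volume 150 mm³, size-matched and randomized, seven per group. Oral gavage daily for 21 days in 100% PEG200. Tumors measured 2–3 times weekly, volume = length × width²/2; TGI (%) = (Vc − Vt)/(Vc − Vo) × 100 using group medians at start and end.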

Mus musculus [11] = experiment: Reduction in AR protein level in tumor of human VCaP cells xenografted in SCID mouse at 20 mg/kg, po single dose measured after 6 hrs by Western blot analysis; type: functional, organism-based; in short: as §2
VCaP [12] = experiment: Antitumor activity against human VCaP cells xenografted in SCID mouse assessed as tumor growth inhibition at 10 mg/kg, po measured on day 21 relative to control; type: functional; details: 504 h, read-out: TGI; in short: as §5
LNCaP [13] = experiment: Suppression of PSA gene expression in human LNCaP cells assessed as mRNA level treated for 24 hrs by qRT-PCR analysis; type: functional, cell-based; details: dose 1-1000 nM
In short: (§6)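 VCaP and LNCaP cells treated 24 h; PSA (KLK3) and TMPRSS2 mRNA quantified by TaqMan qRT-PCR, comparative CT method relative to GAPDH and then vehicle control.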

VCaP [14] = experiment: Suppression of PSA gene expression in human VCaP cells assessed as mRNA level treated for 24 hrs by qRT-PCR analysis; type: functional, cell-based; details: dose 1-1000 nM; in short: as §6
LNCaP [15] = experiment: Suppression of TMPRSS2 gene expression in human LNCaP cells assessed as mRNA level treated for 24 hrs by qRT-PCR analysis; type: functional, cell-based; details: dose 1-1000 nM; in short: as §6
[16] = Reduction in TMPRSS2 gene expression in human VCaP cells xenografted in SCID mouse tumor tissue assessed as reduction in mRNA level at 10 mg/kg, po for 3 days measured after 3 hrs of treatment by […]; type: functional; details: 72 h, time 3 day
In short: (§7)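 VCaP xenograft-bearing SCID mice dosed orally at 10 mg/kg daily for 3 days; tumors taken 3 h after the last dose. PSA, TMPRSS2 and FKBP5 mRNA measured by TaqMan qRT-PCR, comparative CT normalized to GAPDH and to vehicle control.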

VCaP [17] = experiment: Growth inhibition of human VCaP cells assessed as cell viability measured after 4 days in presence of R1881 by WST-8 assay; type: functional, cell-based; details: 96 h
In short: (§8)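 LNCaP and VCaP cells exposed to compounds for 4 days in charcoal-stripped medium containing 0.1 nM R1881; viability read by WST-8 assay.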

[18] = Toxicity in SCID mouse xenografted with human VCaP cells assessed as weight loss at 40 mg/kg, po measured on day 21; type: organism-based; details: in vivo
In short: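 Male CB17 SCID mice bearing s.c. VCaP xenografts, randomized at about 150 mm³ (seven per group), gavaged daily for 21 days in 100% PEG200; body weights recorded 2–3 times per week to follow maximum weight loss.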

VCaP [19] = experiment: Antitumor activity against human VCaP cells xenografted in SCID mouse assessed as tumor growth inhibition at 20 mg/kg, po measured on day 21 relative to control; type: functional; details: 504 h, read-out: TGI; in short: as §5
[20] = Reduction in PSA gene expression in human VCaP cells xenografted in SCID mouse tumor tissue assessed as reduction in mRNA level at 10 mg/kg, po for 3 days measured after 3 hrs of treatment by […]; type: functional; details: 72 h, time 3 day; in short: as §7
LNCaP [21] = experiment: Growth inhibition of human LNCaP cells assessed as cell viability measured after 4 days in presence of R1881 by WST-8 assay; type: functional, cell-based; details: 96 h; in short: as §8
VCaP [22] = experiment: Suppression of TMPRSS2 gene expression in human VCaP cells assessed as mRNA level treated for 24 hrs by qRT-PCR analysis; type: functional, cell-based; details: dose 1-1000 nM; in short: as §6
Mus musculus [23] = experiment: Reduction in AR protein level in human VCaP cells xenografted in SCID mouse tumor tissue at 10 mg/kg, po for 3 days measured after 3 to 24 hrs of treatment by Western blot analysis; type: functional, organism-based; details: time 3.0 day
In short: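 SCID mice with VCaP xenografts gavaged 10 mg/kg daily for 3 days; tumors collected at 3, 6 and 24 h after the last dose for Western blot of AR, GAPDH as loading control.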

[24] = Reduction in FKBPS gene expression in human VCaP cells xenografted in SCID mouse tumor tissue assessed as reduction in mRNA level at 10 mg/kg, po for 3 days measured after 3 hrs of treatment by […]; type: functional; details: 72 h, time 3 day; in short: as §7
[25] = Tmax in ICR mouse at 3 mg/kg, po measured up to 24 hrs by LC-MS/MS analysis; type: ADME, organism-based; details: in vivo; in short: as §1
[26] = Half life in ICR mouse at 1 mg/kg, iv measured up to 24 hrs by LC-MS/MS analysis; type: ADME, organism-based; details: in vivo; in short: as §3
[27] = Oral bioavailability in ICR mouse at 3 mg/kg measured up to 24 hrs by LC-MS/MS analysis; type: ADME, organism-based; details: in vivo; in short: as §1

Protein cereblon/Androgen receptor, sequence (P10275 whole entry): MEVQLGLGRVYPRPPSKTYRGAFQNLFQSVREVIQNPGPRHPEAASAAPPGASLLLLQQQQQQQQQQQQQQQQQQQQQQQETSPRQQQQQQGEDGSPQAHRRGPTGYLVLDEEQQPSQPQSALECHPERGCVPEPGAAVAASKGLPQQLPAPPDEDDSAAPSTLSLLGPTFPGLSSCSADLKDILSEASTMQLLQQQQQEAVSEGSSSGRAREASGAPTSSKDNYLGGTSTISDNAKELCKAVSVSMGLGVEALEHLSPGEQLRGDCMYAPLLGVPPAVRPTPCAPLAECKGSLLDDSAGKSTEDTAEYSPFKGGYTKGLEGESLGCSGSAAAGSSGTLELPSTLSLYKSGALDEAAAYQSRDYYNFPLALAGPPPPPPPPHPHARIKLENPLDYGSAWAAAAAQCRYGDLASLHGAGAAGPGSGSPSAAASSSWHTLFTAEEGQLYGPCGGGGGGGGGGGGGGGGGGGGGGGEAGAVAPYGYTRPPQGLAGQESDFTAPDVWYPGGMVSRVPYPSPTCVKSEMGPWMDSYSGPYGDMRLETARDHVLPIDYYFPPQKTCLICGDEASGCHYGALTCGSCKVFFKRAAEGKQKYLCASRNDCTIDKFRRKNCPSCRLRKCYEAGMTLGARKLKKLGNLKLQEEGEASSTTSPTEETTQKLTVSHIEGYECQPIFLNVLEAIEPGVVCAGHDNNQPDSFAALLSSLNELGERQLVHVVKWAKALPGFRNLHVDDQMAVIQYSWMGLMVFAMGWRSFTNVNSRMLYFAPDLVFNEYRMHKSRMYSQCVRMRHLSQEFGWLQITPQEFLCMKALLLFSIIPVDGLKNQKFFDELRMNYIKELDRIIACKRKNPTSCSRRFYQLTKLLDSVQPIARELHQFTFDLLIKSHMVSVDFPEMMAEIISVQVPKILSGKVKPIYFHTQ
Protein cereblon/Androgen receptor, sequence (Q96SW2 whole entry): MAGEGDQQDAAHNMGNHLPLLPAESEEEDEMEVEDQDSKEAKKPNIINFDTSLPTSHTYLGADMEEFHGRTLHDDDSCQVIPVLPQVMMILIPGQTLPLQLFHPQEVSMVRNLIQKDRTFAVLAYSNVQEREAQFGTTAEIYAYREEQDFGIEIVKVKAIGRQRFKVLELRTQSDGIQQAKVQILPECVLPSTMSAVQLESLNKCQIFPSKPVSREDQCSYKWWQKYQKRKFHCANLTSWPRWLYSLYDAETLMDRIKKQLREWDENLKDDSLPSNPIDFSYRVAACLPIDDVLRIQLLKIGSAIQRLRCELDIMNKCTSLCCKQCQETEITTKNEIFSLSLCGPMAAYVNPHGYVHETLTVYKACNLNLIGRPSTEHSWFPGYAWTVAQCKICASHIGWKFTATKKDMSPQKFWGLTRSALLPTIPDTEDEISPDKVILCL

Compound | F [1] | Drug uptake [2] | EC50 [4] | Tmax [6] | concentration at 24 h [7] | Drug uptake [8] | concentration at 6 h [9] | IC50 (VCaP [17]) | IC50 (LNCaP [21]) | Activity (Mus musculus [3]) | also measured
CNC(=O)c1ccc(N2C(=S)N(c3ccc(C#N)c(C(F)(F)F)c3)C(=O)C2(C)C)cc1F [ENZALUTAMIDE] | – | – | – | – | – | – | – | – | – | – | inhibition in vivo at 40 mg/kg (VCaP [10]): 39%
CC1(C)[C@H](NC(=O)c2ccc(N3CCN(C4CCN(c5ccc6c(c5)C(=O)N(C5CCC(=O)NC5=O)C6=O)CC4)CC3)cc2)C(C)(C)[C@H]1Oc1ccc(C#N)c(Cl)c1 (stereo partly drawn) | 37% | 685 ng/g | 0.8 nM | 4 h | 0.776 µg/mL | 315 ng/kg | 0.803 µg/mL | – | – | Active | Activity (Mus musculus [11]): Active
CC1(C)[C@H](NC(=O)c2ccc(N3CCC(N4CCN(c5ccc6c(c5)C(=O)N(C5CCC(=O)NC5=O)C6=O)CC4)CC3)cc2)C(C)(C)[C@H]1Oc1ccc(C#N)c(Cl)c1 (stereo partly drawn) | – | – | 0.1 nM | – | – | – | – | – | – | – | Tmax [25]: 6 h; t1/2 [26]: 21 h; F [27]: 24%
CN1CCN(c2ccc(C(=O)N[C@H]3C(C)(C)[C@H](Oc4ccc(C#N)c(Cl)c4)C3(C)C)cc2)CC1 | – | – | – | – | – | – | – | 49 nM | 81 nM | – | –
CN1C(=O)CCC(N2C(=O)c3ccc(N4CCC(CN5CCN(c6ccc(C(=O)N[C@H]7C(C)(C)[C@H](Oc8ccc(C#N)c(Cl)c8)C7(C)C)cc6)CC5)CC4)cc3C2=O)C1=O (stereo partly drawn) | – | – | – | – | – | – | – | 783 nM | 237 nM | – | –

The next lines start with results.

F [1] | Drug uptake [2] | EC50 [4] | Tmax [6] | concentration at 24 h [7] | Drug uptake [8] | concentration at 6 h [9] | IC50 (VCaP [17]) | IC50 (LNCaP [21]) | Compound | Activity (Mus musculus [3]) | also measured
75% | 1740 ng/g | 0.2 nM | 4 h | 1.67 µg/mL | 718 ng/g | 1.36 µg/mL | – | – | CC1(C)[C@H](NC(=O)c2ccc(N3CCN(CC4CN(c5ccc6c(c5)C(=O)N(C5CCC(=O)NC5=O)C6=O)C4)CC3)cc2)C(C)(C)[C@H]1Oc1ccc(C#N)c(Cl)c1 (stereo partly drawn) | Active | t1/2 [5]: 17.8 h
67% | 1510 ng/g | 0.3 nM | 4.7 h | 1.66 µg/mL | 635 ng/g | 1.51 µg/mL | 4 nM | 5 nM | CC1(C)[C@H](NC(=O)c2ccc(N3CCN(CC4CCN(c5ccc6c(c5)C(=O)N(C5CCC(=O)NC5=O)C6=O)CC4)CC3)cc2)C(C)(C)[C@H]1Oc1ccc(C#N)c(Cl)c1 (stereo partly drawn) | Active | inhibition in vivo at 10 mg/kg (VCaP [12]): 46%; Activity (LNCaP [13]): Dose-Dependent Effect; Activity (VCaP [14]): Dose-Dependent Effect; Activity (LNCaP [15]): Dose-Dependent Effect; inhibition in vivo at 10 mg/kg [16]: > 50%; inhibition in vivo at 40 mg/kg (VCaP [10]): 63%; Activity [18]: ≤ 5%; inhibition in vivo at 20 mg/kg (VCaP [19]): 69%; inhibition in vivo at 10 mg/kg [20]: > 50%; Activity (VCaP [22]): Dose-Dependent Effect; Activity (Mus musculus [23]): Active; inhibition in vivo at 10 mg/kg [24]: > 50%
– | – | 0.4 nM | – | – | – | – | – | – | CC1(C)[C@H](NC(=O)c2ccc(N3CCC(CN4CCN(c5ccc6c(c5)C(=O)N(C5CCC(=O)NC5=O)C6=O)CC4)CC3)cc2)C(C)(C)[C@H]1Oc1ccc(C#N)c(Cl)c1 (stereo partly drawn) | – | Tmax [25]: 4.7 h; t1/2 [26]: 25.5 h; F [27]: 33%
